Assay results published in ChEMBL document CHEMBL1131244, “New alkenyldiarylmethanes with enhanced potencies as anti-HIV agents which act as non-nucleoside reverse transcriptase inhibitors” (J Med Chem, 1998).

Key:
CEM-SS [1] = test: Inhibitory concentration for cytopathicity of HIV-1 RF in CEM-SS cells; NA means there was no observed inhibition of HIV-1 cytopathicity up to the cytotoxic concentration in uninfected cells.; assay type: functional, cell-based
Method in brief: (§1)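 XTT cytoprotection assay in CEM-SS cells infected with HIV-1 RF, with uninfected cultures for cytotoxicity, in presence of fetal calf serum. Data as percent of uninfected drug-free control. EC50 is 50% protection from cytopathicity; CC50 is 50% cell death in uninfected cells; TI = CC50/EC50. Triplicates on each of two sister plates, plate EC50s averaged. Confirmed by supernatant RT and p24.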

CCRF-CEM [2] = test: The compound is evaluated for the cytotoxic concentration for the mock-infected CEM cells; assay type: functional; details: Homo sapiens; method in brief: as §1
[3] = target: Human immunodeficiency virus type 1 reverse transcriptase (Human immunodeficiency virus 1, UniProt Q72547); test: Inhibitory activity against human immunodeficiency virus (HIV) - 1 reverse transcriptase with rCdG as the template primer
Method in brief: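 Reactions stopped with ice-cold 10% trichloroacetate, filtered through GF/C membrane, washed with ethanol, radiolabel counted by Cerenkov counting. AZTTP and nevirapine as positive controls; IC50 reported.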

CEM-SS [4] = test: The compound is evaluated for the activity against HIV-1 NL4-3, A98G mutation in reverse transcriptase in CEM-SS cells.
CEM-SS [5] = test: The compound is evaluated for the activity against HIV-1 NL4-3, wild - type mutation in reverse transcriptase in CEM-SS cells.; assay type: functional, cell-based; details: Homo sapiens
Method in brief: (§2)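 NL4-3-background virus carrying RT mutations, from site-directed mutagenesis or in vitro NNRTI selection, tested in CEM-SS cells. A higher MOI was used than in the primary screening assays. The result is given as EC50 against each mutant or wild-type virus.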

[6] = The compound is evaluated for the inhibitory activity against HIV-1, clade D in PBMC cells.; assay type: functional, cell-based, Homo sapiens
CCRF-CEM [7] = test: The compound is evaluated for the activity against OC (Oxathiin carboxanilide resistant), L100I mutation in reverse transcriptase in CEM-CC cells.; assay type: functional, cell-based; details: Homo sapiens
Method in brief: (§3)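 Cytoprotection assay in CEM-CC cells against NNRTI-resistant HIV-1 isolates obtained by in vitro selection or site-directed mutagenesis, using a higher MOI than the original screening assays. EC50 determined; fold resistance relative to wild-type HIV-1 IIIB.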

CEM-SS [8] = test: The compound is evaluated for the activity against HIV-1 NL4-3, L74V mutation in reverse transcriptase in CEM-SS cells.
CEM-SS [9] = test: The compound is evaluated for the activity against HIV-1 NL4-3, V106A mutation in reverse transcriptase in CEM-SS cells.
CCRF-CEM [10] = test: The compound is evaluated for the activity against calo ( calanolide resistant), T139I mutation in reverse transcriptase in CEM-CC cells.; assay type: functional, cell-based; details: Homo sapiens; method in brief: as §3
CCRF-CEM [11] = test: The compound is evaluated for the activity against 129/cost (costatolide resistant), V108I mutation in reverse transcriptase in CEM-CC cells.; assay type: functional, cell-based; details: Homo sapiens, in the assay text read “K103N” for “V108I”; method in brief: as §3
CCRF-CEM [12] = test: The compound is evaluated for the activity against TSAO/cost (costatolide resistant), K101E mutation in reverse transcriptase in CEM-CC cells.; assay type: functional, cell-based; details: Homo sapiens; method in brief: as §3
CEM-SS [13] = test: The compound is evaluated for the inhibitory activity against HIV-1 IIIB, wild-type laboratory adapted strain in CEM-SS.; assay type: functional, cell-based; details: Homo sapiens
Method in brief: (§4)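 XTT cytoprotection assay in CEM-SS cells infected with HIV-1. EC50 is the concentration giving 50% protection from viral cytopathicity, relative to the uninfected drug-free control. Triplicates were averaged on each of two sister plates, and the two plate EC50s were averaged. Results were confirmed by supernatant RT and p24 levels.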

CCRF-CEM [14] = test: The compound is evaluated for the activity against DPS ( Diphenyl sulfone resistant), Y181C mutation in reverse transcriptase in CEM-CC cells.; assay type: functional, cell-based; details: Homo sapiens; method in brief: as §3
CEM-SS [15] = test: The compound is evaluated for the activity against HIV-1 NL4-3, V179D mutation in reverse transcriptase in CEM-SS cells.
CEM-SS [16] = test: The compound is evaluated for the activity against HIV-1 NL4-3, Y188C mutation in reverse transcriptase in CEM-SS cells.
CEM-SS [17] = test: The compound is evaluated for the activity against HIV-1 NL4-3, 4XAZT (AZT resistant) mutation in reverse transcriptase in CEM-SS cells.; assay type: functional, cell-based; details: Homo sapiens; method in brief: as §2
[18] = The compound is evaluated for the inhibitory activity against HIV-1 ROJO, wild-type clinical isolate in PBMC cells.; assay type: functional, cell-based, Homo sapiens
CEM-SS [19] = test: The compound is evaluated for the activity against HIV-1 NL4-3, Y181C mutation in reverse transcriptase in CEM-SS cells.
[20] = The compound is evaluated for the inhibitory activity against HIV-1, clade E in PBMC cells.; assay type: functional, cell-based, Homo sapiens
CEM-SS [21] = test: The compound is evaluated for the activity against HIV-1 NL4-3, L100I mutation in reverse transcriptase in CEM-SS cells.
CEM-SS [22] = test: The compound is evaluated for the activity against HIV-1 NL4-3, 4XAZT/L100I (AZT resistant) mutation in reverse transcriptase in CEM-SS cells.
[23] = The compound is evaluated for the inhibitory activity against HIV-1, clade A in PBMC cells.; assay type: functional, cell-based, Homo sapiens
CEM-SS [24] = test: The compound is evaluated for the activity against HIV-1 NL4-3, K101E mutation in reverse transcriptase in CEM-SS cells.
CEM-SS [25] = test: The compound is evaluated for the inhibitory activity against HIV-1 RF, wild-type laboratory adapted strain in CEM-SS.; assay type: functional, cell-based; details: Homo sapiens; method in brief: as §4
Homo sapiens = species: Homo sapiens; test: The compound is evaluated for the inhibitory activity against HIV-1 Ba-L, monocyte-tropic in Mono/Mac cells.; assay type: functional, cell-based
[26] = The compound is evaluated for the inhibitory activity against HIV-1 TEKI, wild-type clinical isolate in PBMC cells.; assay type: functional, cell-based, Homo sapiens
[27] = The compound is evaluated for the inhibitory activity against HIV-1, clade F in PBMC cells.; assay type: functional, cell-based, Homo sapiens
[28] = The compound is evaluated for the inhibitory activity against HIV-1, clade B in PBMC cells.; assay type: functional, cell-based, Homo sapiens
CEM-SS [29] = test: The compound is evaluated for the activity against HIV-1 NL4-3, V108I mutation in reverse transcriptase in CEM-SS cells.
[30] = target: Human immunodeficiency virus 1 nucleocapsid (Human immunodeficiency virus 1, UniProt Q76059); test: Inhibition of HIV-1 Nucleocapsid protein p7 (no inhibition at 25 uM)
CCRF-CEM [31] = test: The compound is evaluated for the activity against thiazol (thiazolobenzimidazole resistant), T139I mutation in reverse transcriptase in CEM-CC cells.; assay type: functional, cell-based; details: Homo sapiens, in the assay text read “V108I” for “T139I”; method in brief: as §3
[32] = target: Human immunodeficiency virus type 1 integrase (Human immunodeficiency virus 1, UniProt Q7ZJM1); test: The compound is evaluated for the inhibitory against HIV -1 integrase. NI indicates no inhibition at 100 uM conc.
CCRF-CEM [33] = test: The compound is evaluated for the activity against HEPT ((Hydroxyethoxy) methyl (phenylthio)thymine resistant), P236L mutation in reverse transcriptase in CEM-CC cells.; assay type: functional, cell-based; details: Homo sapiens; method in brief: as §3
CCRF-CEM [34] = test: The compound is evaluated for the activity against 3TC, M184I mutation in reverse transcriptase in CEM-CC cells.; assay type: functional, cell-based; details: Homo sapiens
[35] = The compound is evaluated for the inhibitory activity against HIV-1, clade C in PBMC cells.; assay type: functional, cell-based, Homo sapiens
CCRF-CEM [36] = test: The compound is evaluated for the activity against cost, Y188H mutation in reverse transcriptase in CEM-CC cells.; assay type: functional, cell-based; details: Homo sapiens; method in brief: as §3
CEM-SS [37] = test: The compound is evaluated for the activity against HIV-1 NL4-3, 4XAZT/Y181C (AZT resistant) mutation in reverse transcriptase in CEM-SS cells.
CEM-SS [38] = test: The compound is evaluated for the activity against HIV-1 NL4-3, K103N mutation in reverse transcriptase in CEM-SS cells.
CCRF-CEM [39] = test: The compound is evaluated for the activity against HIV-1 IIIB, wild - type mutation in reverse transcriptase in CEM-CC cells.; assay type: functional, cell-based; details: Homo sapiens
Method in brief: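 Resistant-virus panel in CEM-CC cells. Mutant isolates came from in vitro selection under various NNRTIs. More virus (higher MOI) was used than in the primary screening assays. The result is given as EC50 against each RT-mutant or wild-type isolate.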

[40] = target: Human immunodeficiency virus type 1 protease (Human immunodeficiency virus 1, UniProt Q72874); test: The compound is evaluated for the inhibitory against HIV -1 protease, a 17% inhibition of HIV-1 protease was observed at a concentration of 100 uM

## COC(=O)c1cc(C(=CCCCC(=O)O)c2cc(Cl)c(OC)c(C(=O)OC)c2)cc(Cl)c1OC
CEM-SS [1]
  EC50: Not Active
CCRF-CEM [2]
  CC50: 100000 nM
[3]
  IC50: > 100000 nM

## COC(=O)CCCC=C(c1cc(Cl)c(OC)c(C(=O)OC)c1)c1cc(Cl)c(OC)c(C(=O)OC)c1
CEM-SS [4]
  EC50: 840 nM
CEM-SS [5]
  EC50: 1780 nM
[6]
  EC50: 1020 nM
CCRF-CEM [7]
  EC50: 940 nM
CEM-SS [8]
  EC50: 2230 nM
CEM-SS [9]
  EC50: 12700 nM
CCRF-CEM [10]
  EC50: 15000 nM
CCRF-CEM [11]
  EC50: 10800 nM
CCRF-CEM [12]
  EC50: 11900 nM
CEM-SS [13]
  EC50: 160 nM
CCRF-CEM [14]
  EC50: > 50000 nM
CEM-SS [15]
  EC50: 50000 nM
CEM-SS [16]
  EC50: 10800 nM
CEM-SS [17]
  EC50: 900 nM
[18]
  EC50: 2280 nM
CEM-SS [19]
  EC50: > 50000 nM
[20]
  EC50: 400 nM
CEM-SS [21]
  EC50: < 160 nM
CEM-SS [22]
  EC50: 270 nM
[23]
  EC50: 1090 nM
CCRF-CEM [2]
  CC50: 31600 nM
CEM-SS [24]
  EC50: 3050 nM
CEM-SS [25]
  EC50: 910 nM
Homo sapiens
  EC50: 360 nM
[26]
  EC50: 2200 nM
[27]
  EC50: 1700 nM
[28]
  EC50: 430 nM
CEM-SS [29]
  EC50: 12000 nM
[30]
  IC50: No inhibition
CCRF-CEM [31]
  EC50: > 50000 nM
[32]
  IC50: No inhibition
CCRF-CEM [33]
  EC50: 8080 nM
CCRF-CEM [34]
  EC50: 1080 nM
[35]
  EC50: 1040 nM
CCRF-CEM [36]
  EC50: > 50000 nM
CEM-SS [37]
  EC50: > 50000 nM
CEM-SS [38]
  EC50: > 50000 nM
CCRF-CEM [39]
  EC50: 390 nM
[40]
  IC50: > 100000 nM

## CCCCCC=C(c1ccc(OC)c(C(=O)OC)c1)c1ccc(OC)c(C(=O)OC)c1
CEM-SS [1]
  EC50: Not Active
CCRF-CEM [2]
  CC50: 14000 nM
[3]
  IC50: 3200 nM

## COc1c(Cl)cc(C(=CCC(=O)O)c2cc(Cl)c(OC)c(C(=O)O)c2)cc1C(=O)O
CEM-SS [1]
  EC50: Not Active
CCRF-CEM [2]
  CC50: > 316000 nM
[3]
  IC50: > 100000 nM

## CC1(C)OC(=O)c2cc(C(=CCCBr)c3cc(Cl)c4c(c3)C(=O)OC(C)(C)O4)cc(Cl)c2O1
CEM-SS [1]
  EC50: Not Active
CCRF-CEM [2]
  CC50: 176000 nM
[3]
  IC50: > 100000 nM
